Measured values published in ChEMBL document CHEMBL3616437, “Thiazole compounds with activity against Cryptococcus gattii and Cryptococcus neoformans in vitro” (Eur J Med Chem, 2015).

Tests used:
[1] = test system: Cryptococcus gattii species complex; assay: Ratio of compound MIC for Cryptococcus gattii 135L/03 in presence of fluconazole to compound MIC for Cryptococcus gattii 135L/03 in absence of fluconazole by checkerboard microtiter test; format: functional, Cryptococcus bacillisporus
Summary of the method: (§1)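 Checkerboard microdilution: eight two-fold dilutions of test compound (0.11 to 15.6 µM) crossed with amphotericin B (0.025 to 3.9 µM, in DMSO) or fluconazole (0.48 to 62.5 µM, in water). Inoculum per CLSI M27-A3 in RPMI-MOPS pH 7.0, 1-5 x10^3 cells/mL. Growth 48 to 72 h. Effective MIC is the combination concentration giving complete inhibition. FICs derived from MICs in combination versus alone.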

[2] = test system: Cryptococcus gattii species complex; assay: Ratio of compound MIC for Cryptococcus gattii 547/OTTI-97-PI-10 in presence of amphotericin B to compound MIC for Cryptococcus gattii 547/OTTI-97-PI-10 in absence of amphotericin B by checkerboard microtiter test; format: functional, Cryptococcus bacillisporus; summary of the method: as §1
[3] = test system: Cryptococcus neoformans; assay: Antifungal activity against Cryptococcus neoformans ATCC 28957 assessed as reduction in cell viability at 3.9 uM after 6 to 72 hrs by MTT assay; format: functional
[4] = test system: Cryptococcus neoformans; assay: Antifungal activity against Cryptococcus neoformans F10 assessed as reduction in cell viability at 3.9 uM after 6 to 72 hrs by MTT assay; format: functional
[5] = test system: Cryptococcus gattii species complex; assay: Antifungal activity against Cryptococcus gattii LMM818 assessed as reduction in cell viability at 3.9 uM after 6 to 72 hrs by MTT assay; format: functional, Cryptococcus bacillisporus
[6] = test system: Cryptococcus neoformans; assay: Antifungal activity against Cryptococcus neoformans LMM820 assessed as reduction in cell viability at 3.9 uM after 6 to 72 hrs by MTT assay; format: functional
[7] = test system: Cryptococcus neoformans; assay: Ratio of compound MIC for Cryptococcus neoformans CN31 in presence of fluconazole to compound MIC for Cryptococcus neoformans CN31 in absence of fluconazole by checkerboard microtiter test; format: functional; summary of the method: as §1
[8] = test system: Cryptococcus neoformans; assay: Ratio of compound MIC for Cryptococcus neoformans 28JF in presence of fluconazole to compound MIC for Cryptococcus neoformans 28JF in absence of fluconazole by checkerboard microtiter test; format: functional; summary of the method: as §1
[9] = test system: Cryptococcus bacillisporus; assay: Ratio of compound MIC for Cryptococcus gattii ATCC 32608 in presence of fluconazole to compound MIC for Cryptococcus gattii ATCC 32608 in absence of fluconazole by checkerboard microtiter test; format: functional; summary of the method: as §1
[10] = test system: Cryptococcus gattii species complex; assay: Ratio of compound MIC for Cryptococcus gattii 196L/03 in presence of amphotericin B to compound MIC for Cryptococcus gattii 196L/03 in absence of amphotericin B by checkerboard microtiter test; format: functional, Cryptococcus bacillisporus; summary of the method: as §1
[11] = test system: Cryptococcus gattii species complex; assay: Ratio of compound MIC for Cryptococcus gattii L24/01 in presence of fluconazole to compound MIC for Cryptococcus gattii L24/01 in absence of fluconazole by checkerboard microtiter test; format: functional, Cryptococcus bacillisporus; summary of the method: as §1
[12] = test system: Cryptococcus gattii species complex; assay: Ratio of compound MIC for Cryptococcus gattii LMM818 in presence of amphotericin B to compound MIC for Cryptococcus gattii LMM818 in absence of amphotericin B by checkerboard microtiter test; format: functional, Cryptococcus bacillisporus; summary of the method: as §1
[13] = test system: Cryptococcus neoformans; assay: Antifungal activity against Cryptococcus neoformans WP assessed as reduction in cell viability at 3.9 uM after 6 to 72 hrs by MTT assay; format: functional
[14] = test system: Cryptococcus neoformans; assay: Antifungal activity against Cryptococcus neoformans 27JF assessed as reduction in cell viability at 3.9 uM after 6 to 72 hrs by MTT assay; format: functional
[15] = test system: Cryptococcus neoformans; assay: Ratio of compound MIC for Cryptococcus neoformans F10 in presence of fluconazole to compound MIC for Cryptococcus neoformans F10 in absence of fluconazole by checkerboard microtiter test; format: functional; summary of the method: as §1
[16] = test system: Cryptococcus gattii species complex; assay: Ratio of compound MIC for Cryptococcus gattii 547/OTTI-97-PI-10 in presence of fluconazole to compound MIC for Cryptococcus gattii 547/OTTI-97-PI-10 in absence of fluconazole by checkerboard microtiter test; format: functional, Cryptococcus bacillisporus; summary of the method: as §1
[17] = test system: Cryptococcus gattii species complex; assay: Ratio of compound MIC for Cryptococcus gattii L27/01 in presence of fluconazole to compound MIC for Cryptococcus gattii L27/01 in absence of fluconazole by checkerboard microtiter test; format: functional, Cryptococcus bacillisporus; summary of the method: as §1
[18] = test system: Cryptococcus gattii species complex; assay: Antifungal activity against Cryptococcus gattii L27/01 assessed as reduction in cell viability at 3.9 uM after 6 to 72 hrs by MTT assay; format: functional, Cryptococcus bacillisporus
[19] = test system: Cryptococcus gattii species complex; assay: Ratio of compound MIC for Cryptococcus gattii L28/02 in presence of fluconazole to compound MIC for Cryptococcus gattii L28/02 in absence of fluconazole by checkerboard microtiter test; format: functional, Cryptococcus bacillisporus; summary of the method: as §1
[20] = test system: Cryptococcus neoformans; assay: Ratio of compound MIC for Cryptococcus neoformans ATCC 28957 in presence of fluconazole to compound MIC for Cryptococcus neoformans ATCC 28957 in absence of fluconazole by checkerboard microtiter test; format: functional; summary of the method: as §1
[21] = test system: Cryptococcus gattii species complex; assay: Ratio of compound MIC for Cryptococcus gattii 135L/03 in presence of amphotericin B to compound MIC for Cryptococcus gattii 135L/03 in absence of amphotericin B by checkerboard microtiter test; format: functional, Cryptococcus bacillisporus
[22] = test system: Cryptococcus neoformans; assay: Ratio of compound MIC for Cryptococcus neoformans 5396 in presence of amphotericin B to compound MIC for Cryptococcus neoformans 5396 in absence of amphotericin B by checkerboard microtiter test; format: functional; summary of the method: as §1
[23] = test system: Cryptococcus gattii species complex; assay: Ratio of compound MIC for Cryptococcus gattii L27/01 in presence of amphotericin B to compound MIC for Cryptococcus gattii L27/01 in absence of amphotericin B by checkerboard microtiter test; format: functional, Cryptococcus bacillisporus; summary of the method: as §1
[24] = test system: Cryptococcus gattii species complex; assay: Ratio of compound MIC for Cryptococcus gattii ICB181 in presence of amphotericin B to compound MIC for Cryptococcus gattii ICB181 in absence of amphotericin B by checkerboard microtiter test; format: functional, Cryptococcus bacillisporus; summary of the method: as §1
[25] = test system: Cryptococcus neoformans; assay: Ratio of compound MIC for Cryptococcus neoformans 5396 in presence of fluconazole to compound MIC for Cryptococcus neoformans 5396 in absence of fluconazole by checkerboard microtiter test; format: functional; summary of the method: as §1
[26] = test system: Cryptococcus gattii species complex; assay: Antifungal activity against Cryptococcus gattii L24/01 assessed as reduction in cell viability at 3.9 uM after 6 to 72 hrs by MTT assay; format: functional, Cryptococcus bacillisporus
[27] = test system: Cryptococcus gattii species complex; assay: Antifungal activity against Cryptococcus gattii 196L/03 assessed as reduction in cell viability at 3.9 uM after 6 to 72 hrs by MTT assay; format: functional, Cryptococcus bacillisporus
[28] = test system: Cryptococcus neoformans; assay: Ratio of compound MIC for Cryptococcus neoformans WP in presence of amphotericin B to compound MIC for Cryptococcus neoformans WP in absence of amphotericin B by checkerboard microtiter test; format: functional; summary of the method: as §1
[29] = test system: Cryptococcus gattii species complex; assay: Antifungal activity against Cryptococcus gattii ICB181 assessed as reduction in cell viability at 1.9 uM after 6 to 72 hrs by MTT assay; format: functional, Cryptococcus bacillisporus
[30] = test system: Cryptococcus gattii species complex; assay: Antifungal activity against Cryptococcus gattii 196L/03 assessed as reduction in cell viability at 1.9 uM after 6 to 72 hrs by MTT assay; format: functional, Cryptococcus bacillisporus
[31] = test system: Cryptococcus gattii species complex; assay: Antifungal activity against Cryptococcus gattii L27/01 assessed as reduction in cell viability at 1.9 uM after 6 to 72 hrs by MTT assay; format: functional, Cryptococcus bacillisporus
[32] = test system: Cryptococcus gattii species complex; assay: Antifungal activity against Cryptococcus gattii 135L/03 assessed as reduction in cell viability at 1.9 uM after 6 to 72 hrs by MTT assay; format: functional, Cryptococcus bacillisporus

Structure (SMILES) | fractional inhibitory concentration index (FICI) [1] | fractional inhibitory concentration index (FICI) [2] | Activity [3] [%] | fractional inhibitory concentration index (FICI) [7] | fractional inhibitory concentration index (FICI) [8] | fractional inhibitory concentration index (FICI) [9] | fractional inhibitory concentration index (FICI) [10] | fractional inhibitory concentration index (FICI) [11] | fractional inhibitory concentration index (FICI) [12] | fractional inhibitory concentration index (FICI) [15] | fractional inhibitory concentration index (FICI) [16] | fractional inhibitory concentration index (FICI) [17] | fractional inhibitory concentration index (FICI) [19] | fractional inhibitory concentration index (FICI) [20] | fractional inhibitory concentration index (FICI) [21] | fractional inhibitory concentration index (FICI) [22] | fractional inhibitory concentration index (FICI) [23] | fractional inhibitory concentration index (FICI) [24] | fractional inhibitory concentration index (FICI) [25] | fractional inhibitory concentration index (FICI) [28] | also measured
COc1ccc(-c2csc(N/N=C/C3CCCCC3)n2)cc1 | 2.71 | 2.58 | 80 | 2.58 | 4.59 | 4.38 | 1.58 | 6.79 | 1.46 | 2.46 | 3.46 | 1.18 | 4.38 | 2.51 | 1.46 | 2.07 | 2.66 | 1.73 | 3.48 | 1.46 | Activity [4]: 80%; Activity [5]: 80%; Activity [6]: 80%; Activity [13]: 80%; Activity [14]: 80%; Activity [18]: 80%; Activity [26]: 80%; Activity [27]: 80%
C(=N\Nc1nc(-c2ccccc2)cs1)/C1CCCCC1 | 2.47 | 4.74 |  | 3.97 | 1.99 | 1.72 | 3.97 | 2.47 | 2.58 | 4.47 | 4.47 | 4.23 | 2.47 | 4.47 | 2.67 | 1.15 | 1.34 | 4.98 | 2.4 | 2.41 | Activity [29]: 90%; Activity [30]: 90%; Activity [31]: 90%; Activity [32]: 90%
c1ccc(-c2csc(NN=C3CCCC3)n2)cc1 | 2.45 | 2.66 | 80 | 2.71 | 3.77 | 3.45 | 1.46 | 6.46 | 2.58 | 1.98 | 5.96 | 1.45 | 4.22 | 3.36 | 1.46 | 4.86 | 2.48 | 1.28 | 3.46 | 1.46 | Activity [4]: 80%; Activity [5]: 80%; Activity [6]: 80%; Activity [13]: 80%; Activity [14]: 80%; Activity [18]: 80%; Activity [26]: 80%; Activity [27]: 80%
